Values after ≈ are worked out from the molar mass of the structure shown. Active and inactive are the calls of the source. No cut-off for these calls is given here.
What was measured:
Rhizopus arrhizus [1] = assay: Antifungal activity against drug-susceptible Rhizopus oryzae UTHSC 06-1351 by broth microdilution method; assay type: functional
Outline: (§1)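 Posaconazole MIC in ug/ml, determined by broth microdilution following the CLSI guidelines for moulds (M38-A2).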

Rhizopus arrhizus [2] = assay: Antifungal activity against drug-susceptible Rhizopus oryzae UTHSC 06-2374 by broth microdilution method; assay type: functional; outline: as §1
Rhizopus arrhizus [3] = assay: Antifungal activity against drug-susceptible Rhizopus oryzae UTHSC 03-112 at 5 ug by disk diffusion assay; assay type: functional; settings: read-out: DIZ
Outline: (§2)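 Neo-Sensitabs tablet diffusion on Mueller-Hinton agar, following the guidelines for molds. Tablets were 9 mm in diameter and held 5 µg of drug. The read-out was inhibition zone diameter in mm.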

Rhizopus arrhizus [4] = assay: Antifungal activity against drug-susceptible Rhizopus oryzae UTHSC 05-1502 at 5 ug by disk diffusion assay; assay type: functional; settings: read-out: DIZ
Outline: (§3)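 Neo-Sensitabs tablet diffusion on Mueller-Hinton agar, following guidelines for molds; 9 mm tablets containing 5 µg posaconazole; inhibition zone diameter measured in mm; zone breakpoints applied at 24 h.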

Rhizopus arrhizus [5] = assay: Antifungal activity against drug-susceptible Rhizopus oryzae UTHSC 04-278 by broth microdilution method; assay type: functional
Outline: (§4)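 CLSI broth microdilution for filamentous fungi (M38-A2); MIC recorded in µg/ml against clinical isolates; breakpoints applied at 24 h.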

Rhizopus arrhizus [6] = assay: Antifungal activity against drug-susceptible Rhizopus oryzae UTHSC 2868 by broth microdilution method; assay type: functional
Rhizopus arrhizus [7] = assay: Antifungal activity against drug-susceptible Rhizopus oryzae UTHSC 2868 after 24 to 48 hrs; assay type: functional
Rhizopus arrhizus [8] = assay: Antifungal activity against drug-susceptible Rhizopus oryzae UTHSC 05-3580 at 5 ug by disk diffusion assay; assay type: functional; settings: read-out: DIZ
Outline: (§5)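 Neo-Sensitabs tablet diffusion on Mueller-Hinton agar, run per the mould guidelines. Tablets are 9 mm in diameter and carry 5 ug posaconazole. The read-out is the inhibition zone diameter in mm.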

Rhizopus arrhizus [9] = assay: Antifungal activity against drug-susceptible Rhizopus oryzae UTHSC 06-4152 after 24 to 48 hrs; assay type: functional
Outline: (§6)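 Minimum fungicidal concentration taken from the broth microdilution plates. From each well with complete inhibition (optically clear), 20 ul is plated on potato dextrose agar. Plates are incubated at 35°C for 24 to 48 h. The MFC is the lowest drug concentration giving no growth.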

Rhizopus arrhizus [10] = assay: Antifungal activity against drug-susceptible Rhizopus oryzae UTHSC 06-329 after 24 to 48 hrs; assay type: functional; outline: as §6
Rhizopus arrhizus [11] = assay: Antifungal activity against drug-susceptible Rhizopus oryzae UTHSC 03-1826 by broth microdilution method; assay type: functional
Outline: (§7)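 Broth microdilution MIC in µg/ml, run per the CLSI (formerly NCCLS) guideline for filamentous fungi, M38-A2.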

Rhizopus arrhizus [12] = assay: Antifungal activity against drug-susceptible Rhizopus oryzae UTHSC 06-4133 by broth microdilution method; assay type: functional; outline: as §1
Rhizopus arrhizus [13] = assay: Antifungal activity against drug-susceptible Rhizopus oryzae UTHSC 06-1080 at 5 ug by disk diffusion assay; assay type: functional; settings: read-out: DIZ; outline: as §5
Rhizopus arrhizus [14] = assay: Antifungal activity against drug-susceptible Rhizopus oryzae UTHSC 06-89 after 24 to 48 hrs; assay type: functional
Rhizopus arrhizus [15] = assay: Antifungal activity against drug-susceptible Rhizopus oryzae UTHSC 06-3913 by broth microdilution method; assay type: functional; outline: as §1
Rhizopus arrhizus [16] = assay: Antifungal activity against drug-intermediate Rhizopus oryzae UTHSC 05-3032 after 24 to 48 hrs; assay type: functional
Rhizopus arrhizus [17] = assay: Antifungal activity against drug-susceptible Rhizopus oryzae UTHSC 05-1679 after 24 to 48 hrs; assay type: functional
Outline: (§8)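 Minimum fungicidal concentration: 20 µl from each microdilution well showing complete inhibition (optically clear) plated on potato dextrose agar, incubated 35°C for 24 to 48 h; MFC taken as lowest drug concentration giving no growth.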

Rhizopus arrhizus [18] = assay: Antifungal activity against drug-susceptible Rhizopus oryzae UTHSC 05-3132 after 24 to 48 hrs; assay type: functional; outline: as §6
Rhizopus arrhizus [19] = assay: Antifungal activity against drug-susceptible Rhizopus oryzae UTHSC 03-228 at 5 ug by disk diffusion assay; assay type: functional; settings: read-out: DIZ; outline: as §2
Rhizopus arrhizus [20] = assay: Antifungal activity against drug-susceptible Rhizopus oryzae UTHSC 02-439 at 5 ug by disk diffusion assay; assay type: functional; settings: read-out: DIZ; outline: as §2
Rhizopus arrhizus [21] = assay: Antifungal activity against drug-susceptible Rhizopus oryzae UTHSC 06-2457 after 24 to 48 hrs; assay type: functional; outline: as §6
Rhizopus arrhizus [22] = assay: Antifungal activity against drug-susceptible Rhizopus oryzae UTHSC 05-3111 at 5 ug by disk diffusion assay; assay type: functional; settings: read-out: DIZ; outline: as §5
Rhizopus arrhizus [23] = assay: Antifungal activity against drug-intermediate Rhizopus oryzae UTHSC 04-3109 infected in OF1 mouse assessed as reduction in brain fungal load at 10-30 mg/kg, po bid treated 24 hrs after fungal infection; assay type: functional, organism-based
Outline: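 Tissue burden in immunosuppressed male OF1 mice, using cyclophosphamide 200 mg/kg i.p. plus 5-fluorouracil 150 mg/kg i.v. on day −1. Mice received 2 × 10^4 CFU i.v. by tail vein, then oral gavage at 10, 20 or 30 mg/kg BID from 24 h post-challenge, with ceftazidime cover; untreated controls. Groups of 10 were killed on day 4. Kidneys and brains were homogenized in 2 ml saline, serially diluted 10-fold, plated on PDA and counted after 24 h at 35°C.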

Rhizopus arrhizus [24] = assay: Antifungal activity against drug-susceptible Rhizopus oryzae UTHSC 06-3913 after 24 to 48 hrs; assay type: functional; outline: as §6
Rhizopus arrhizus [25] = assay: Antifungal activity against drug-intermediate Rhizopus oryzae UTHSC 03-285 after 24 to 48 hrs; assay type: functional
Rhizopus arrhizus [26] = assay: Antifungal activity against drug-susceptible Rhizopus oryzae UTHSC 05-2447 after 24 to 48 hrs; assay type: functional; outline: as §8
Rhizopus arrhizus [27] = assay: Antifungal activity against drug-susceptible Rhizopus oryzae UTHSC 412-546 after 24 to 48 hrs; assay type: functional
Rhizopus arrhizus [28] = assay: Antifungal activity against drug-susceptible Rhizopus oryzae UTHSC 06-4133 after 24 to 48 hrs; assay type: functional; outline: as §6
Rhizopus arrhizus [29] = assay: Antifungal activity against drug-susceptible Rhizopus oryzae UTHSC 06-2374 at 5 ug by disk diffusion assay; assay type: functional; settings: read-out: DIZ; outline: as §5
Rhizopus arrhizus [30] = assay: Antifungal activity against drug-susceptible Rhizopus oryzae UTHSC 05-2447 by broth microdilution method; assay type: functional; outline: as §4
Rhizopus arrhizus [31] = assay: Antifungal activity against drug-susceptible Rhizopus oryzae UTHSC 05-3580 by broth microdilution method; assay type: functional; outline: as §1
Rhizopus arrhizus [32] = assay: Antifungal activity against drug-susceptible Rhizopus oryzae UTHSC 05-197 after 24 to 48 hrs; assay type: functional; outline: as §8
Rhizopus arrhizus [33] = assay: Antifungal activity against drug-susceptible Rhizopus oryzae UTHSC 06-3827 after 24 to 48 hrs; assay type: functional; outline: as §6
Rhizopus arrhizus [34] = assay: Antifungal activity against drug-susceptible Rhizopus oryzae UTHSC 06-731 after 24 to 48 hrs; assay type: functional
Rhizopus arrhizus [35] = assay: Antifungal activity against drug-susceptible Rhizopus oryzae UTHSC 05-2447 at 5 ug by disk diffusion assay; assay type: functional; settings: read-out: DIZ; outline: as §3
Rhizopus arrhizus [36] = assay: Antifungal activity against drug-susceptible Rhizopus oryzae UTHSC 03-3110 at 5 ug by disk diffusion assay; assay type: functional; settings: read-out: DIZ; outline: as §3
Rhizopus arrhizus [37] = assay: Antifungal activity against drug-susceptible Rhizopus oryzae UTHSC 06-434 at 5 ug by disk diffusion assay; assay type: functional; settings: read-out: DIZ; outline: as §5
Rhizopus arrhizus [38] = assay: Antifungal activity against drug-intermediate Rhizopus oryzae UTHSC 07-365 by broth microdilution method; assay type: functional; outline: as §7
Rhizopus arrhizus [39] = assay: Antifungal activity against drug-susceptible Rhizopus oryzae UTHSC 06-2374 after 24 to 48 hrs; assay type: functional; outline: as §6
Rhizopus arrhizus [40] = assay: Antifungal activity against drug-susceptible Rhizopus oryzae UTHSC 03-2970 by broth microdilution method; assay type: functional; outline: as §7
Rhizopus arrhizus [41] = assay: Antifungal activity against drug-susceptible Rhizopus oryzae UTHSC 03-299 at 5 ug by disk diffusion assay; assay type: functional; settings: read-out: DIZ; outline: as §3

SMILES: CC[C@@H]([C@H](C)O)n1ncn(-c2ccc(N3CCN(c4ccc(OC[C@@H]5CO[C@@](Cn6cncn6)(c6ccc(F)cc6F)C5)cc4)CC3)cc2)c1=O [POSACONAZOLE]
- MIC (Rhizopus arrhizus [1]): 0.25 µg/mL (≈ 0.357 µM)
- MIC (Rhizopus arrhizus [2]): 0.5 µg/mL (≈ 0.713 µM)
- zone of inhibition at 5 µg/disc (Rhizopus arrhizus [3]): 20 mm
- zone of inhibition at 5 µg/disc (Rhizopus arrhizus [4]): 21 mm
- MIC (Rhizopus arrhizus [5]): 1 µg/mL (≈ 1.43 µM)
- MIC (Rhizopus arrhizus [6]): 1 µg/mL (≈ 1.43 µM)
- MFC (Rhizopus arrhizus [7]): 8 µg/mL (≈ 11.4 µM)
- zone of inhibition at 5 µg/disc (Rhizopus arrhizus [8]): 25 mm
- MFC (Rhizopus arrhizus [9]): 1 µg/mL (≈ 1.43 µM)
- MFC (Rhizopus arrhizus [10]): 0.5 µg/mL (≈ 0.713 µM)
- MIC (Rhizopus arrhizus [11]): 0.5 µg/mL (≈ 0.713 µM)
- MIC (Rhizopus arrhizus [12]): 0.5 µg/mL (≈ 0.713 µM)
- zone of inhibition at 5 µg/disc (Rhizopus arrhizus [13]): 18 mm
- MFC (Rhizopus arrhizus [14]): 1 µg/mL (≈ 1.43 µM)
- MIC (Rhizopus arrhizus [15]): 0.5 µg/mL (≈ 0.713 µM)
- MFC (Rhizopus arrhizus [16]): > 16 µg/mL
- MFC (Rhizopus arrhizus [17]): 0.5 µg/mL (≈ 0.713 µM)
- MFC (Rhizopus arrhizus [18]): 0.5 µg/mL (≈ 0.713 µM)
- zone of inhibition at 5 µg/disc (Rhizopus arrhizus [19]): 25 mm
- zone of inhibition at 5 µg/disc (Rhizopus arrhizus [20]): 22 mm
- MFC (Rhizopus arrhizus [21]): > 16 µg/mL
- zone of inhibition at 5 µg/disc (Rhizopus arrhizus [22]): 20 mm
- Activity (Rhizopus arrhizus [23]): inactive
- MFC (Rhizopus arrhizus [24]): 4 µg/mL (≈ 5.71 µM)
- MFC (Rhizopus arrhizus [25]): > 16 µg/mL
- MFC (Rhizopus arrhizus [26]): 1 µg/mL (≈ 1.43 µM)
- MFC (Rhizopus arrhizus [27]): 8 µg/mL (≈ 11.4 µM)
- MFC (Rhizopus arrhizus [28]): 1 µg/mL (≈ 1.43 µM)
- zone of inhibition at 5 µg/disc (Rhizopus arrhizus [29]): 23 mm
- MIC (Rhizopus arrhizus [30]): 1 µg/mL (≈ 1.43 µM)
- MIC (Rhizopus arrhizus [31]): 0.5 µg/mL (≈ 0.713 µM)
- MFC (Rhizopus arrhizus [32]): 0.5 µg/mL (≈ 0.713 µM)
- MFC (Rhizopus arrhizus [33]): 16 µg/mL (≈ 22.8 µM)
- MFC (Rhizopus arrhizus [34]): 0.5 µg/mL (≈ 0.713 µM)
- zone of inhibition at 5 µg/disc (Rhizopus arrhizus [35]): 17 mm
- zone of inhibition at 5 µg/disc (Rhizopus arrhizus [36]): 17 mm
- zone of inhibition at 5 µg/disc (Rhizopus arrhizus [37]): 15 mm
- MIC (Rhizopus arrhizus [38]): 2 µg/mL (≈ 2.85 µM)
- MFC (Rhizopus arrhizus [39]): 1 µg/mL (≈ 1.43 µM)
- MIC (Rhizopus arrhizus [40]): 1 µg/mL (≈ 1.43 µM)
- zone of inhibition at 5 µg/disc (Rhizopus arrhizus [41]): 15 mm

Source: ChEMBL document CHEMBL1255417, “Correlation between in vitro activity of posaconazole and in vivo efficacy against Rhizopus oryzae infection in mice” (Antimicrob Agents Chemother, 2010)
